The subject of assay [1] is MCF7. In words: Anticancer activity against human MCF7 cells after 72 hrs by WST-1 assay. In kind it is functional, cell-based. The note with it: MCF7, 72 h. The gist of the method:
(§1)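 Cells grown in DMEM with 2 mM L-glutamine, 10% FBS, 2.5% horse serum, penicillin and streptomycin, 37 °C, 5% CO2. Seeded at 2 × 10³/well, exposed 72 h to 0.1–50 µM (DMSO ≤0.2% in medium). WST-1 formazan absorbance read at 450 nm. Inhibition taken as % absorbance reduction versus control; IC50 from non-linear least-squares fit. Triplicate, independent experiments averaged.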

Assay [2] in a line: Anticancer activity against human COLO320 cells after 72 hrs by WST-1 assay. In kind it is functional, cell-based. The note with it: COLO 320, 72 h. In short, it runs like this:
as §1
A general note: Formazan colour is commonly taken as a measure of viable cells.

In assay [3] the test system is MIA PaCa-2. In words: Anticancer activity against human MIAPaCa2 cells after 72 hrs by WST-1 assay. In kind it is functional, cell-based. The note with it: MIA PaCa-2, 72 h. The gist of the method:
as §1

The test system of assay [4] is Jurkat. The assay can be described thus: Anticancer activity against human Jurkat cells after 72 hrs by WST-1 assay. Type of assay: functional, cell-based. In short, it runs like this:
as §1

The subject of assay [5] is COLO 320. The assay can be described thus: Induction of apoptosis in human COLO320 cells assessed as increase in caspase 3/7 activation at 100 uM after 24 hrs by spectrophotometry relative to control. In kind it is functional. In short, it runs like this:
(§2)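 Seeded at 7 × 10³/well and dosed 100 µM for 24 h. Caspase-3/7 substrate then added; fluorescence read with excitation 485 nm and emission 530 nm. Result given as the ratio of treated-cell signal to untreated vehicle-only cells.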

The subject of assay [6] is COLO 320. The assay can be described thus: Induction of apoptosis in human COLO320 cells assessed as increase in intraneucleosomal DNA fragmentation at 100 uM after 24 hrs by ELISA relative to control. In kind it is functional. The gist of the method: (§3)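 Dosed at 100 µM for 24 h. Trypsin-harvested cells pooled with detached cells. Cytoplasmic histone-associated DNA fragments (released nucleosomes) measured by sandwich ELISA using a mouse monoclonal anti-DNA/histone antibody. Given as fold over untreated control; duplicate, mean ± SEM.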
On the technique in general: In an ELISA, binding on a coated surface is turned into a signal by an enzyme label.

Assay [7] has as its system MIA PaCa-2. The assay can be described thus: Induction of apoptosis in human MIAPaCa2 cells assessed as increase in caspase 3/7 activation at 100 uM after 24 hrs by spectrophotometry relative to control. Type of assay: functional. In short, it runs like this: as §2
Assay [8] deals with MIA PaCa-2. The assay can be described thus: Induction of apoptosis in human MIAPaCa2 cells assessed as increase in intraneucleosomal DNA fragmentation at 100 uM after 24 hrs by ELISA relative to control. In kind it is functional. The gist of the method:
as §3

As for `Cc1noc(-c2cc3ccccc3[nH]2)n1`, the half-inhibitory concentration (IC50) in assay [1] is over 50 µM; in assay [2], 11.8 µM; in assay [3], 30.5 µM; in assay [4], over 50 µM.

For the compound `COc1ccc2[nH]c(-c3nc(C)no3)cc2c1`, the half-maximal inhibitory concentration (IC50) in assay [1] was 16.7 µM; in assay [2], 10.4 µM; in assay [3], over 50 µM; in assay [4] it was 19.9 µM.

Regarding `Cc1noc(-c2cc3cc(F)ccc3[nH]2)n1`, the “fold change (FC)” value in assay [5] was 1.5; in assay [6], 1; in assay [7], 1.3; in assay [8], 7.3. In addition, the IC50 in assay [1] turned out to be 12.4 µM; in assay [2], 18.1 µM; in assay [3] it was 19.4 µM; in assay [4] it was 22.9 µM.

For `Cc1noc(-c2cc3cc(Cl)ccc3[nH]2)n1`, the concentration for half-maximal inhibition (IC50) in assay [1] was 34.4 µM; in assay [2] it was 19.5 µM; in assay [3], over 50 µM; in assay [4] it was 21.6 µM.

With `c1ccc(-c2noc(-c3cc4ccccc4[nH]3)n2)cc1`, the “fold change (FC)” value was 3.1 in assay [5], 2.5 in assay [6], 1.2 in assay [7] and 1.4 in assay [8]. The IC50 in assay [1] was 45.7 µM; in assay [2] it was 12 µM; in assay [3], 22 µM; in assay [4], over 50 µM.

On to `Nc1noc(-c2cc3ccccc3[nH]2)n1`, for which the IC50 was over 50 µM in assay [1], 27.7 µM in assay [2], 18.7 µM in assay [3] and over 50 µM in assay [4].

In the case of `COc1ccc2[nH]c(-c3nc(-c4ccccc4)no3)cc2c1`, the half-inhibitory concentration (IC50) in assay [1] was over 50 µM; in assay [2], 18.7 µM; in assay [3], 32.6 µM; in assay [4] it was over 50 µM.

As to `Oc1ccc2[nH]c(-c3nc(-c4ccccc4)no3)cc2c1`, the “fold change (FC)” value is reported as 3.6 in assay [5], 4.3 in assay [6], 0.7 in assay [7] and 7.3 in assay [8]. The concentration for half-maximal inhibition (IC50) is 26 µM in assay [1], 15.7 µM in assay [2], 13 µM in assay [3] and 26.9 µM in assay [4].

Turning to `Fc1ccc2[nH]c(-c3nc(-c4ccccc4)no3)cc2c1`, the “fold change (FC)” value came out at 4.4 in assay [5], 5.3 in assay [6], 1.2 in assay [7] and 6.9 in assay [8]. Further, the IC50 in assay [1] turned out to be 35 µM; in assay [2], 10.8 µM; in assay [3], 33.6 µM; in assay [4] it was 33.8 µM.

On to `O=[N+]([O-])c1ccc2[nH]c(-c3nc(-c4ccccc4)no3)cc2c1`, for which the concentration for half-maximal inhibition (IC50) in assay [1] is over 50 µM; in assay [2], 12.5 µM; in assay [3], over 50 µM; in assay [4], over 50 µM.

For `Clc1ccc2[nH]c(-c3nc(-c4ccccc4)no3)cc2c1`, the “fold change (FC)” value in assay [5] turned out to be 1.3; in assay [6] it was 2.1; in assay [7] it was 1.9; in assay [8] it was 1.9. The IC50 in assay [1] was 29.1 µM; in assay [2], 16.5 µM; in assay [3] it was 23.1 µM; in assay [4], over 50 µM.

For the compound `Clc1ccc(-c2noc(-c3cc4ccccc4[nH]3)n2)cc1`, the “fold change (FC)” value is reported as 0.3 in assay [5], 3 in assay [6], 1.2 in assay [7] and 1 in assay [8]. Also, the IC50 is over 50 µM in assay [1], 13.9 µM in assay [2], 19.2 µM in assay [3] and over 50 µM in assay [4].

Take `COc1ccc2[nH]c(-c3nc(-c4ccc(Cl)cc4)no3)cc2c1`: the “fold change (FC)” value is recorded as 4.5 in assay [5], 1.8 in assay [6], 10.1 in assay [7] and 1.2 in assay [8]. For the same compound, the IC50 in assay [1] is over 50 µM; in assay [2], 12.8 µM; in assay [3], 22.7 µM; in assay [4], over 50 µM.

Turning to `Fc1ccc2[nH]c(-c3nc(-c4ccc(Cl)cc4)no3)cc2c1`, the 50% inhibitory concentration (IC50) in assay [1], in assay [2], in assay [3] and in assay [4] was over 50 µM in each case.

`O=[N+]([O-])c1ccc2[nH]c(-c3nc(-c4ccc(Cl)cc4)no3)cc2c1`: the “fold change (FC)” value was found to be 6.4 in assay [5], 1.8 in assay [6], 23.9 in assay [7] and 2.7 in assay [8]. For the same compound, the IC50 in assay [1] is over 50 µM; in assay [2], 7.7 µM; in assay [3], 17.6 µM; in assay [4], over 50 µM.

For the compound `Clc1ccc(-c2noc(-c3cc4cc(Cl)ccc4[nH]3)n2)cc1`, the 50% inhibitory concentration (IC50) in assay [1] was over 50 µM; in assay [2], 25 µM; in assay [3] it was over 50 µM; in assay [4], over 50 µM.

In the case of `Cn1c(-c2nc(-c3ccc(Cl)cc3)no2)cc2cc(Cl)ccc21`, the IC50 is over 50 µM in assay [1], 16.9 µM in assay [2], over 50 µM in assay [3] and over 50 µM in assay [4].

With `COc1ccc(-c2noc(-c3cc4ccccc4[nH]3)n2)cc1`, the IC50 in assay [1] is over 50 µM; in assay [2], 27.7 µM; in assay [3] it was over 50 µM; in assay [4] it was over 50 µM.

Turning to `COc1ccc(-c2noc(-c3cc4ccccc4n3C)n2)cc1`, the IC50 was over 50 µM in assay [1], over 50 µM in assay [2], 23.1 µM in assay [3] and over 50 µM in assay [4].

For the compound `COc1ccc(-c2noc(-c3cc4cc(OC)ccc4[nH]3)n2)cc1`, the “fold change (FC)” value came out at 1.1 in assay [5], 1.2 in assay [6], 2 in assay [7] and 1.9 in assay [8]. Besides, the concentration for half-maximal inhibition (IC50) is over 50 µM in assay [1], 28.3 µM in assay [2], 5.6 µM in assay [3] and over 50 µM in assay [4].

`COc1ccc(-c2noc(-c3cc4cc(F)ccc4[nH]3)n2)cc1`: the “fold change (FC)” value was determined as 2.1 in assay [5], 1.4 in assay [6], 5 in assay [7] and 2.2 in assay [8]. In addition, the IC50 in assay [1] is over 50 µM; in assay [2] it was 14.8 µM; in assay [3], 10.3 µM; in assay [4], over 50 µM.

On to `COc1ccc(-c2noc(-c3cc4cc(Cl)ccc4[nH]3)n2)cc1`, for which the “fold change (FC)” value stood at 4.2 in assay [5], 1.2 in assay [6], 1.4 in assay [7] and 1.4 in assay [8]. Further, the concentration for half-maximal inhibition (IC50) in assay [1] is over 50 µM; in assay [2] it was 9.6 µM; in assay [3], 7.8 µM; in assay [4], over 50 µM.

`FC(F)(F)c1ccc(-c2noc(-c3sccc3Cl)n2)cc1`: the IC50 in assay [1] was over 50 µM; in assay [2], 1.2 µM; in assay [3] it was over 50 µM; in assay [4], over 50 µM.

As usually defined, the IC50 is the point on the concentration scale where inhibition reaches its midpoint. A low value points to greater potency.
